According to PMC9444296 (Investigative Radiology, 2022):
Where two headings read alike, the source gives them in different places.

Experiments:
[1] = system: cardiovascular and respiratory system functions; experiment: Cardiovascular and respiratory safety pharmacology in conscious beagle dogs; assay type: in vivo, dog; conditions: single IV 0.07, 0.21, or 0.70 mmol/kg
Outline: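 GLP study in 9 conscious beagle dogs (4 M, 5 F) given a single IV dose of saline or 0.07, 0.21 or 0.70 mmol/kg, at 3.5 mL/kg. Recorded within 1 h predose and at 0.5, 1, 2, 4 and 24 h: ECG (HR, PR, QRS, QT/QTcF, QRS voltage, STe, rhythm, waveform), systolic/diastolic/mean blood pressure, respiratory frequency and tidal volume.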

[2] = Gd remaining in rat tissues after toxicity study; assay type: in vivo; conditions: for Measured Concentration of Gd, Mean: day 29, ICP-MS
Outline: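 Femur, abdominal skin, liver, brain, quadriceps, lung, heart, kidney, spleen, colon and jejunum were collected, and residual Gd was measured by ICP-MS.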

OATP1B1 = OATP1B1 (Homo sapiens, UniProt Q9Y6L6); experiment: OATP1B1 inhibition, HEK293 cells; assay type: in vitro ADME; conditions: 1, 5, 10, 50, and 100 μM
HRH1 = HRH1 (Homo sapiens, UniProt P35367); experiment: SAFETYscan E/IC50 assay, HRH1; assay type: biochemical; conditions: concentration range 0.005 to 100 μM
Sequence of HRH1 (P35367 whole entry, the tested form may be a part): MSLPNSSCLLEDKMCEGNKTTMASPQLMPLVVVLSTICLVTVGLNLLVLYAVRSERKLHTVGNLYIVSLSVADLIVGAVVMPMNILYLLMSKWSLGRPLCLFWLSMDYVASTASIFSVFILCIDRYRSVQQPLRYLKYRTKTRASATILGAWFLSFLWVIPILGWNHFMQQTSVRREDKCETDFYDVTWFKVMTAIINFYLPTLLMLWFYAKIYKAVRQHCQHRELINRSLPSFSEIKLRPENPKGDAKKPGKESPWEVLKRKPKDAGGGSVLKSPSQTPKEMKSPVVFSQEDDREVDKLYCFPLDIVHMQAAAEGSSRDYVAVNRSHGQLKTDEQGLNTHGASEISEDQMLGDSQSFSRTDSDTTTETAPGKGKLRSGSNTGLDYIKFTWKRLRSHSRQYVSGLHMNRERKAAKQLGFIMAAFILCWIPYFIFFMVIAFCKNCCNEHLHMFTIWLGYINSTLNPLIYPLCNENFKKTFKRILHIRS
Outline: (§1)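 Contract-laboratory in vitro panel of 78 targets, run in agonist and/or antagonist modes under provider SOPs over 0.005 to 100 μM. Panel formats included enzyme fragment complementation, FLIPR-based cellular assays, kinase binding and enzymatic assays.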

bone marrow of ICR mice = experiment: Micronucleus assay in ICR mice; assay type: in vivo, mouse; conditions: ICR mice, 1.39, 0.70, and 0.35 mmol/kg/d for 2 days
Outline: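 Male ICR mice, 32 in total, were dosed once daily for 2 days: vehicle, 500 or 1000 mg/kg/d (6 per group) or 2000 mg/kg/d (8 mice). Cyclophosphamide monohydrate served as positive control. Bone marrow was collected about 22.5 h after the final dose and scored for micronuclei and for polychromatic to total erythrocytes.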

CYP3A4 = conditions: human primary hepatocytes, 1, 10, and 100 μM
CYP2D6 = CYP2D6 (Homo sapiens, UniProt P10635); experiment: CYP2D6 inhibition in human liver microsomes; assay type: in vitro ADME; conditions: 0.01, 0.1, 1, 10, and 100 μM, pooled human liver microsomes 0.5 mg/mL
Sequence of CYP2D6 (P10635 whole entry): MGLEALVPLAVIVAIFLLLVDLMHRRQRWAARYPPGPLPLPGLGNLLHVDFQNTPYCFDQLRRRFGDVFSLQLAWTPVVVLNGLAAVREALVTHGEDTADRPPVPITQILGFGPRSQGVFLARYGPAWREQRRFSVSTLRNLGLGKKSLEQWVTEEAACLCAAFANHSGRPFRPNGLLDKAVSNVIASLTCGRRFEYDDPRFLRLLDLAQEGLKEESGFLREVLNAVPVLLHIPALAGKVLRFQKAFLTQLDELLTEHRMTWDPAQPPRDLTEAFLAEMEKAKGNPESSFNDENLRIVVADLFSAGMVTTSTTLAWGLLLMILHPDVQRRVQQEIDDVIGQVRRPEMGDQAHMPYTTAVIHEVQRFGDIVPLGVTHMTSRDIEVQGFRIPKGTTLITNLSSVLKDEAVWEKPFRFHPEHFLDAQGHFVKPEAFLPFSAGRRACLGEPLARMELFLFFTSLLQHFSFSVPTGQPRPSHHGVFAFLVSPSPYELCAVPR

[3] = Metabolic stability in beagle dog hepatocytes; assay type: in vitro ADME; conditions: 2 hours of incubation, LC-MS/MS
CYP2C9 = CYP2C9 (Homo sapiens, UniProt P11712); experiment: CYP2C9 inhibition in human liver microsomes; conditions: 0.01, 0.1, 1, 10, and 100 μM, pooled human liver microsomes 0.5 mg/mL
Sequence of CYP2C9 (P11712 whole entry): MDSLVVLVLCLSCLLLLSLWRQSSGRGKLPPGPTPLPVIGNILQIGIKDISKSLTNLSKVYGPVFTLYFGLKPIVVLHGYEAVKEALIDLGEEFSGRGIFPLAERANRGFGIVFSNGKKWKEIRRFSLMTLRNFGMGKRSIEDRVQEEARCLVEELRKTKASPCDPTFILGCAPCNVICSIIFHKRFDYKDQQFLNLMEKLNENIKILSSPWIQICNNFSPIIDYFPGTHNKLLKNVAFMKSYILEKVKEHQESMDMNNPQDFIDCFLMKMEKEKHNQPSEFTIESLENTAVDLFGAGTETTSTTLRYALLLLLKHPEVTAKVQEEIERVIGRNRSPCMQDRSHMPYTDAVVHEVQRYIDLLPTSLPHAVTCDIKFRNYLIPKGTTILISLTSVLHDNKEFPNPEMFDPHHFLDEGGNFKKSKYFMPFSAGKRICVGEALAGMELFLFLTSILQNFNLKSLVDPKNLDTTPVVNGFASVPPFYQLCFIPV

OPRD1 = OPRD1 (Homo sapiens, UniProt P41143); experiment: SAFETYscan E/IC50 assay, OPRD1; assay type: biochemical; conditions: concentration range 0.005 to 100 μM
Sequence of OPRD1 (P41143 whole entry): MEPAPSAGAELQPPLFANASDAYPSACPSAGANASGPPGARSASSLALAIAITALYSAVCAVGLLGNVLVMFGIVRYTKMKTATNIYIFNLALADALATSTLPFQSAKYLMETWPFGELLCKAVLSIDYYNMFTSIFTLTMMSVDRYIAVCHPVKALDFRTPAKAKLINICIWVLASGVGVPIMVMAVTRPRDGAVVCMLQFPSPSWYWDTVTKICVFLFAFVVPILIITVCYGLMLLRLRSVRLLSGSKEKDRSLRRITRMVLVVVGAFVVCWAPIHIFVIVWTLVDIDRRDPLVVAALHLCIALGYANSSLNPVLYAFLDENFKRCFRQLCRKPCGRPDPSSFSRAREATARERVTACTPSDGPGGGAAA
Outline: as §1

OCT2 = OCT2 (Homo sapiens, UniProt O15244); experiment: OCT2 inhibition, HEK293 cells; assay type: in vitro ADME; conditions: 1, 5, 10, 50, and 100 μM
Sequence of OCT2 (O15244 whole entry): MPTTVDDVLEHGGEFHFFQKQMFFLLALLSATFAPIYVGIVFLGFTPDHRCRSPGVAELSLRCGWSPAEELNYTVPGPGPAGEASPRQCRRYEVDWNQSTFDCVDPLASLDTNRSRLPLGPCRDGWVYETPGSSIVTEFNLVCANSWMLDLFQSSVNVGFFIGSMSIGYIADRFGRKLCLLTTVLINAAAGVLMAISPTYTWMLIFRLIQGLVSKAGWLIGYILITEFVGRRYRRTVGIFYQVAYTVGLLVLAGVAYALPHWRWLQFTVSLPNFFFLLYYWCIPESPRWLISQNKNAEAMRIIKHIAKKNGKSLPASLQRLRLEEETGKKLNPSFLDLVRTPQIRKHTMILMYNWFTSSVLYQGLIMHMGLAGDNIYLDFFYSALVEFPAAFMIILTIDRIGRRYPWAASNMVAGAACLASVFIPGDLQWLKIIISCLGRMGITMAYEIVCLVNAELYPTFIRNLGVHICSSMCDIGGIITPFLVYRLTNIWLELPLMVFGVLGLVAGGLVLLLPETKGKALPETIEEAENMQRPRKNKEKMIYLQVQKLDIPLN

hERG = hERG (Homo sapiens, UniProt Q12809); conditions: HEK293, whole-cell patch clamp
Sequence of hERG (Q12809 whole entry): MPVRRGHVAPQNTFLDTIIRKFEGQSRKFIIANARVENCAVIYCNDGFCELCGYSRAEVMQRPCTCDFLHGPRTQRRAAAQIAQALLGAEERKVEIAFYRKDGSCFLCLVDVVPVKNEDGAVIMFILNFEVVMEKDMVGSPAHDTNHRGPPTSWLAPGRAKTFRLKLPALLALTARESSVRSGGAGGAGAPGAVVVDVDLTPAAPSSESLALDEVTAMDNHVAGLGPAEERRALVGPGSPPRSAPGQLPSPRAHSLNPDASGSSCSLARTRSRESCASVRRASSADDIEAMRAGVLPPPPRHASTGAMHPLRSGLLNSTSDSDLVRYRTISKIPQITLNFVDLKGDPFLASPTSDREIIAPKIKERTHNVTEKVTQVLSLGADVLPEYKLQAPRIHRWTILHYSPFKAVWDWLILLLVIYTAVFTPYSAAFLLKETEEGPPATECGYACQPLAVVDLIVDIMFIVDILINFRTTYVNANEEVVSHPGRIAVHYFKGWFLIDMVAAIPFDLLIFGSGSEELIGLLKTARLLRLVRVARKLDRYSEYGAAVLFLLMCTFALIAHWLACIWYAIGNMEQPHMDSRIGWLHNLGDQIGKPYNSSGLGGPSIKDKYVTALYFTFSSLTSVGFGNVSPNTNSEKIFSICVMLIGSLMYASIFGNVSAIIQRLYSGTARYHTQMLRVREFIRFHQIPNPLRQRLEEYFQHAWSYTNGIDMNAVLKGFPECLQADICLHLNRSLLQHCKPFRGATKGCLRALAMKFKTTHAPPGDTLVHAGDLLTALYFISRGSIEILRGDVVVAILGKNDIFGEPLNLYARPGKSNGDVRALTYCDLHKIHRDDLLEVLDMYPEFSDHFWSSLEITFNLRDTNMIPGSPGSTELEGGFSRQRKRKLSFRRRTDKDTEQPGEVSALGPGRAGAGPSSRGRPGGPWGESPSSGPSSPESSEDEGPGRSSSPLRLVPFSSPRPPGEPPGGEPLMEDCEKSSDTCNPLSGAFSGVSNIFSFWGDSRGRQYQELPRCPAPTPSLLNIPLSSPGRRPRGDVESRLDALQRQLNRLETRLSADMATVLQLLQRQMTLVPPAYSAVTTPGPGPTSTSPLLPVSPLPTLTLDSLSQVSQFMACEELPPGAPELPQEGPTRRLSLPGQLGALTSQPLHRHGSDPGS

MDR1 = MDR1 (Homo sapiens, UniProt P08183); experiment: MDR1 inhibition, membrane vesicles; assay type: in vitro ADME; conditions: 1, 5, 10, 50, and 100 μM
Sequence of MDR1 (P08183 whole entry): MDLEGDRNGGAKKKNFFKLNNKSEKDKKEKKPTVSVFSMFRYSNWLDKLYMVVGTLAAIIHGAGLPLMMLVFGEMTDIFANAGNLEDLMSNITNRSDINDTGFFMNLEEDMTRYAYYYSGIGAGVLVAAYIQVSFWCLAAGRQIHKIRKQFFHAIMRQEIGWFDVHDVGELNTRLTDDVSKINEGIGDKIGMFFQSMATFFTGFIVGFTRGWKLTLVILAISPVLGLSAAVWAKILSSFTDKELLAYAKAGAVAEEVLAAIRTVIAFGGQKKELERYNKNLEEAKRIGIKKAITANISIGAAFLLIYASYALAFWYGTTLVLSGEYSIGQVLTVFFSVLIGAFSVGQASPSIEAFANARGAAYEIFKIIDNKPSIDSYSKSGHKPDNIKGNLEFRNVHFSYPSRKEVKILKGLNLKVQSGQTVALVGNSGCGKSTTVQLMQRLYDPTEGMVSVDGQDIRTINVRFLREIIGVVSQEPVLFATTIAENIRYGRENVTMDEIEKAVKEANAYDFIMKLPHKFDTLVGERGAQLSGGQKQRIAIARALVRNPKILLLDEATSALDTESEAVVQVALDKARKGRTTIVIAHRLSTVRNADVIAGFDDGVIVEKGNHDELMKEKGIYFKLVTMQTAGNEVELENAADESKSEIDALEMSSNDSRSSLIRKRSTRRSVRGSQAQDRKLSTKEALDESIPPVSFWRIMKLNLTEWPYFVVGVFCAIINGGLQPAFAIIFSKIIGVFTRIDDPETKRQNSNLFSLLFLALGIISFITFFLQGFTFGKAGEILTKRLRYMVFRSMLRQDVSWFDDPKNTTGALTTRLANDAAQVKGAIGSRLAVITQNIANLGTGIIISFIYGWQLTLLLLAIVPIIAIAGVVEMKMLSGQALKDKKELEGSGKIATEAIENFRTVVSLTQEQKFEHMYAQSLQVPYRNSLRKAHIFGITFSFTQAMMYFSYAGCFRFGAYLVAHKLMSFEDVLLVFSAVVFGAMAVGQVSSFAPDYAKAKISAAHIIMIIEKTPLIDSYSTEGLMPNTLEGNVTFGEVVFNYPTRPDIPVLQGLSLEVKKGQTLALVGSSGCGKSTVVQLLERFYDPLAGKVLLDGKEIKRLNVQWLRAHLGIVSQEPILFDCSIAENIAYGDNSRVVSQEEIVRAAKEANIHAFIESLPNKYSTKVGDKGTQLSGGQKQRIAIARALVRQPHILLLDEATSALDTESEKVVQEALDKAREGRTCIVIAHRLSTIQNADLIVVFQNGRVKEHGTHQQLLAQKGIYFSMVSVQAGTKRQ

CAV1.2 = CAV1.2 (Homo sapiens, UniProt Q13936); experiment: SAFETYscan E/IC50 assay, CAV1.2; assay type: biochemical; conditions: concentration range 0.005 to 100 μM
Outline: as §1

[4] = Plasma protein binding, dog plasma; assay type: in vitro ADME; conditions: 37°C, 3 min, 10 kDa ultrafiltration, Gd by ICP-OES, n = 4
Outline: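 Test compound at 50, 80 or 110 μM was incubated with human, dog or rat plasma (alongside HSA 40 mg/mL and PBS) at 37°C for 3 min. Mixtures were kept overnight and centrifuged to remove insolubles. Gd was measured by ICP-OES, and the binding ratio was taken as bound over total concentration.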

[5] = rats, single dose 1.39 mmol/kg, day 15, ICP-MS

ZD2-N3-Gd(HP-DO3A) [MT218]
effect on ECG, blood pressure and respiratory function parameters [1]: no MT218-related effect
Measured Concentration of Gd, Mean ([2]; Female rat, Bone, 0.15 mmol/kg/d daily IV 2 weeks): 0.19 μg/g Tissue
Measured Concentration of Gd, Mean ([2]; Female rat, Bone, 0.46 mmol/kg/d daily IV 2 weeks): 1.13 μg/g Tissue
Measured Concentration of Gd, Mean ([2]; Female rat, Bone, 1.39 mmol/kg/d daily IV 2 weeks): 4.90 μg/g Tissue
Measured Concentration of Gd, Mean ([2]; Female rat, Brain, 0.15 mmol/kg/d daily IV 2 weeks): BQL
Measured Concentration of Gd, Mean ([2]; Female rat, Brain, 0.46 mmol/kg/d daily IV 2 weeks): 0.03 μg/g Tissue
Measured Concentration of Gd, Mean ([2]; Female rat, Brain, 1.39 mmol/kg/d daily IV 2 weeks): 0.40 μg/g Tissue
Measured Concentration of Gd, Mean ([2]; Female rat, Colon, 0.15 mmol/kg/d daily IV 2 weeks): 0.15 μg/g Tissue
Measured Concentration of Gd, Mean ([2]; Female rat, Colon, 0.46 mmol/kg/d daily IV 2 weeks): 1.02 μg/g Tissue
Measured Concentration of Gd, Mean ([2]; Female rat, Colon, 1.39 mmol/kg/d daily IV 2 weeks): 3.44 μg/g Tissue
Measured Concentration of Gd, Mean ([2]; Female rat, Heart, 0.15 mmol/kg/d daily IV 2 weeks): BQL
Measured Concentration of Gd, Mean ([2]; Female rat, Heart, 0.46 mmol/kg/d daily IV 2 weeks): 3.17 μg/g Tissue
Measured Concentration of Gd, Mean ([2]; Female rat, Heart, 1.39 mmol/kg/d daily IV 2 weeks): 1.85 μg/g Tissue
Measured Concentration of Gd, Mean ([2]; Female rat, Jejunum, 0.15 mmol/kg/d daily IV 2 weeks): 0.23 μg/g Tissue
Measured Concentration of Gd, Mean ([2]; Female rat, Jejunum, 0.46 mmol/kg/d daily IV 2 weeks): 0.73 μg/g Tissue
Measured Concentration of Gd, Mean ([2]; Female rat, Jejunum, 1.39 mmol/kg/d daily IV 2 weeks): 3.26 μg/g Tissue
Measured Concentration of Gd, Mean ([2]; Female rat, Kidney, 0.15 mmol/kg/d daily IV 2 weeks): 26.46 μg/g Tissue
Measured Concentration of Gd, Mean ([2]; Female rat, Kidney, 0.46 mmol/kg/d daily IV 2 weeks): 100.81 μg/g Tissue
Measured Concentration of Gd, Mean ([2]; Female rat, Kidney, 1.39 mmol/kg/d daily IV 2 weeks): 346.00 μg/g Tissue
Measured Concentration of Gd, Mean ([2]; Female rat, Liver, 0.15 mmol/kg/d daily IV 2 weeks): 0.31 μg/g Tissue
Measured Concentration of Gd, Mean ([2]; Female rat, Liver, 0.46 mmol/kg/d daily IV 2 weeks): 1.03 μg/g Tissue
Measured Concentration of Gd, Mean ([2]; Female rat, Liver, 1.39 mmol/kg/d daily IV 2 weeks): 4.11 μg/g Tissue
Measured Concentration of Gd, Mean ([2]; Female rat, Lung, 0.15 mmol/kg/d daily IV 2 weeks): 0.20 μg/g Tissue
Measured Concentration of Gd, Mean ([2]; Female rat, Lung, 0.46 mmol/kg/d daily IV 2 weeks): 1.27 μg/g Tissue
Measured Concentration of Gd, Mean ([2]; Female rat, Lung, 1.39 mmol/kg/d daily IV 2 weeks): 3.86 μg/g Tissue
Measured Concentration of Gd, Mean ([2]; Female rat, Muscle, 0.15 mmol/kg/d daily IV 2 weeks): 0.03 μg/g Tissue
Measured Concentration of Gd, Mean ([2]; Female rat, Muscle, 0.46 mmol/kg/d daily IV 2 weeks): 0.21 μg/g Tissue
Measured Concentration of Gd, Mean ([2]; Female rat, Muscle, 1.39 mmol/kg/d daily IV 2 weeks): 1.27 μg/g Tissue
Measured Concentration of Gd, Mean ([2]; Female rat, Skin, 0.15 mmol/kg/d daily IV 2 weeks): 0.14 μg/g Tissue
Measured Concentration of Gd, Mean ([2]; Female rat, Skin, 0.46 mmol/kg/d daily IV 2 weeks): 1.26 μg/g Tissue
Measured Concentration of Gd, Mean ([2]; Female rat, Skin, 1.39 mmol/kg/d daily IV 2 weeks): 4.56 μg/g Tissue
Measured Concentration of Gd, Mean ([2]; Female rat, Spleen, 0.15 mmol/kg/d daily IV 2 weeks): 0.32 μg/g Tissue
Measured Concentration of Gd, Mean ([2]; Female rat, Spleen, 0.46 mmol/kg/d daily IV 2 weeks): 1.41 μg/g Tissue
Measured Concentration of Gd, Mean ([2]; Female rat, Spleen, 1.39 mmol/kg/d daily IV 2 weeks): 4.69 μg/g Tissue
Measured Concentration of Gd, Mean ([2]; Male rat, Bone, 0.15 mmol/kg/d daily IV 2 weeks): 0.28 μg/g Tissue
Measured Concentration of Gd, Mean ([2]; Male rat, Bone, 0.46 mmol/kg/d daily IV 2 weeks): 0.70 μg/g Tissue
Measured Concentration of Gd, Mean ([2]; Male rat, Bone, 1.39 mmol/kg/d daily IV 2 weeks): 5.85 μg/g Tissue
Measured Concentration of Gd, Mean ([2]; Male rat, Brain, 0.15 mmol/kg/d daily IV 2 weeks): BQL
Measured Concentration of Gd, Mean ([2]; Male rat, Brain, 0.46 mmol/kg/d daily IV 2 weeks): 0.07 μg/g Tissue
Measured Concentration of Gd, Mean ([2]; Male rat, Colon, 0.15 mmol/kg/d daily IV 2 weeks): 0.18 μg/g Tissue
Measured Concentration of Gd, Mean ([2]; Male rat, Colon, 0.46 mmol/kg/d daily IV 2 weeks): 0.79 μg/g Tissue
Measured Concentration of Gd, Mean ([2]; Male rat, Colon, 1.39 mmol/kg/d daily IV 2 weeks): 3.92 μg/g Tissue
Measured Concentration of Gd, Mean ([2]; Male rat, Heart, 0.15 mmol/kg/d daily IV 2 weeks): 0.14 μg/g Tissue
Measured Concentration of Gd, Mean ([2]; Male rat, Heart, 0.46 mmol/kg/d daily IV 2 weeks): 1.72 μg/g Tissue
Measured Concentration of Gd, Mean ([2]; Male rat, Heart, 1.39 mmol/kg/d daily IV 2 weeks): 2.56 μg/g Tissue
Measured Concentration of Gd, Mean ([2]; Male rat, Jejunum, 0.15 mmol/kg/d daily IV 2 weeks): 0.17 μg/g Tissue
Measured Concentration of Gd, Mean ([2]; Male rat, Jejunum, 0.46 mmol/kg/d daily IV 2 weeks): 0.73 μg/g Tissue
Measured Concentration of Gd, Mean ([2]; Male rat, Jejunum, 1.39 mmol/kg/d daily IV 2 weeks): 3.72 μg/g Tissue
Measured Concentration of Gd, Mean ([2]; Male rat, Kidney, 0.15 mmol/kg/d daily IV 2 weeks): 15.15 μg/g Tissue
Measured Concentration of Gd, Mean ([2]; Male rat, Kidney, 0.46 mmol/kg/d daily IV 2 weeks): 70.70 μg/g Tissue
Measured Concentration of Gd, Mean ([2]; Male rat, Kidney, 1.39 mmol/kg/d daily IV 2 weeks): 519.85 μg/g Tissue
Measured Concentration of Gd, Mean ([2]; Male rat, Liver, 0.15 mmol/kg/d daily IV 2 weeks): 0.22 μg/g Tissue
Measured Concentration of Gd, Mean ([2]; Male rat, Liver, 0.46 mmol/kg/d daily IV 2 weeks): 1.96 μg/g Tissue
Measured Concentration of Gd, Mean ([2]; Male rat, Liver, 1.39 mmol/kg/d daily IV 2 weeks): 4.85 μg/g Tissue
Measured Concentration of Gd, Mean ([2]; Male rat, Lung, 0.15 mmol/kg/d daily IV 2 weeks): BQL
Measured Concentration of Gd, Mean ([2]; Male rat, Lung, 0.46 mmol/kg/d daily IV 2 weeks): 1.33 μg/g Tissue
Measured Concentration of Gd, Mean ([2]; Male rat, Lung, 1.39 mmol/kg/d daily IV 2 weeks): 4.83 μg/g Tissue
Measured Concentration of Gd, Mean ([2]; Male rat, Muscle, 0.15 mmol/kg/d daily IV 2 weeks): BQL
Measured Concentration of Gd, Mean ([2]; Male rat, Muscle, 0.46 mmol/kg/d daily IV 2 weeks): 0.22 μg/g Tissue
Measured Concentration of Gd, Mean ([2]; Male rat, Muscle, 1.39 mmol/kg/d daily IV 2 weeks): 1.15 μg/g Tissue
Measured Concentration of Gd, Mean ([2]; Male rat, Skin, 0.15 mmol/kg/d daily IV 2 weeks): 0.13 μg/g Tissue
Measured Concentration of Gd, Mean ([2]; Male rat, Skin, 0.46 mmol/kg/d daily IV 2 weeks): 0.95 μg/g Tissue
Measured Concentration of Gd, Mean ([2]; Male rat, Skin, 1.39 mmol/kg/d daily IV 2 weeks): 2.31 μg/g Tissue
Measured Concentration of Gd, Mean ([2]; Male rat, Spleen, 0.15 mmol/kg/d daily IV 2 weeks): 0.37 μg/g Tissue
Measured Concentration of Gd, Mean ([2]; Male rat, Spleen, 0.46 mmol/kg/d daily IV 2 weeks): 1.12 μg/g Tissue
Measured Concentration of Gd, Mean ([2]; Male rat, Spleen, 1.39 mmol/kg/d daily IV 2 weeks): 6.04 μg/g Tissue
Gd concentration in other tissues relative to the kidney concentration [2, 5]: < 1/20
Gd in the brain and muscles [2, 5]: not detected
inhibition of OATP1B1 transporter activity (OATP1B1): no inhibition potential
inhibition rate (HRH1): 17.77%
incidence of micronuclei vs vehicle control (bone marrow of ICR mice): no significant increase
ratio of polychromatic erythrocytes to total erythrocytes (bone marrow of ICR mice): no significant decrease
induction of mRNA expression of CYP3A4 (CYP3A4): did not induce
induction on enzyme activity of CYP3A4 (CYP3A4): no induction
inhibition of CYP2D6 activity (CYP2D6): did not inhibit
remaining MT218 [3]: 41.0%
inhibition of CYP2C9 activity (CYP2C9): did not inhibit
inhibition rate (OPRD1): 11.08%
inhibition of OCT2 transporter activity (OCT2): no inhibition potential
average inhibition of the hERG currents (hERG; 30.69 μM): 36.87% ± 6.93%
average inhibition of the hERG currents (hERG; 103.54 μM): 52.19% ± 0.82%
inhibition of MDR1 transporter activity (MDR1): no inhibition potential
inhibition rate (CAV1.2): 15.58%
binding ratio to plasma proteins ([4]; 50 μM): 29.10%
binding ratio to plasma proteins ([4]; 80 μM): 26.91%
binding ratio to plasma proteins ([4]; 110 μM): 48.44%
